From PubChem
Ecoli rRNA inh: selective bacterial rRNA inhibition in E. coli; E. coli WT GFP vs humanized-ribosome RFP mutants, fluorescence, 24 h; hits give low values; DMSO median 0, no signal -100; GFP signal change (wild-type ribosome), % (concentration not given with the values); 350,000 compounds, 1.6% hits; AID 720706;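 active = significant combined selectivity score with lowered wild-type GFP, culture density cut under 30%, mutant RFP and density less affected; inactive = any of these conditions unmet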
XiGFP reactiv: activators of X-chromosome reactivation in mouse fibroblasts. activation, % at 7.58 µM. 360,000 compounds, 0.055% hits. AID 743238. XiGFP mouse fibroblasts, % GFP-positive cells imaging, 3 d; cells co-treated with 5-aza-dC sensitizer; scaled so ellipticine positive control = 100%;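 active = mean normalized replicate activation at least 10% and every replicate at or above 10%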;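 also: 0% = median of on-plate neutral control wells and 100% = ellipticine 6 µM median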
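Material: SV40-immortalized XiGFP fibroblast cells, line 68-5-11 | Buffer or medium: DMEM containing 5-aza-dC | Dosing: One concentration, pinned | Times: 3 d treatment, 15 min room-temperature fixation | Controls: Ellipticine 6 µM positive control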
PglD inh: blocks C. jejuni PglD acetyltransferase activity; purified PglD enzyme, DTNB colorimetric CoA detection; inhibition, % at 12.5 µM; 360,000 compounds, 0.098% hits; AID 602405; in the data active = inhibition above about 16%, passing the limit was not always enough
RAD54 inh: RAD54 (human) branch migration inhibition. Q92698. RAD54 Holliday junction branch migration, FAM/BHQ fluorescence. inhibition, % at 10.4 µM. 360,000 compounds, 0.14% hits. AID 602329;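 active = mean normalized replicate activity at least 40 and at least half of replicates scoring 40 or more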;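 also: 0% = median of neutral control wells and 100% = median of positive control wells; inhibitors cause a drop in the FAM fluorescence signal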
Target sequence (Q92698 whole entry, looked up): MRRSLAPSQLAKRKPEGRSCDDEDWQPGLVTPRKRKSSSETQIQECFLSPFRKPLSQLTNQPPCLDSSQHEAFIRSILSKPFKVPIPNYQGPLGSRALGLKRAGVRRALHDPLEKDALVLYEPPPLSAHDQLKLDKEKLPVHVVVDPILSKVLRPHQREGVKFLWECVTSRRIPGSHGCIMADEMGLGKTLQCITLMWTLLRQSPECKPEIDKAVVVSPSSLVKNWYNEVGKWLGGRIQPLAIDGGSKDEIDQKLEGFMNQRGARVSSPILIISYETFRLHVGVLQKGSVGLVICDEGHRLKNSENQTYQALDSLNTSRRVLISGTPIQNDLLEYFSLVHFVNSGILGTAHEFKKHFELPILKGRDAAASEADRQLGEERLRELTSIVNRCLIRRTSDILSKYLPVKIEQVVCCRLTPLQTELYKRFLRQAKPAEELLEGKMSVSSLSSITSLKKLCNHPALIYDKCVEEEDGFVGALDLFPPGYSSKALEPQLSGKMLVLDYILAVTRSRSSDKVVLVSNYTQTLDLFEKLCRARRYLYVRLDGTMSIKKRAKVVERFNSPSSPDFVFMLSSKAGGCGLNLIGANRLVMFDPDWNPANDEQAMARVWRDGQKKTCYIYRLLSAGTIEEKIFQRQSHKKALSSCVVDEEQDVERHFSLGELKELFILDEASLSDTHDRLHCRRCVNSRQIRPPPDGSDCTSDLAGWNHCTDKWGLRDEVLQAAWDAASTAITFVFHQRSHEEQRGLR
RAD52 inh: RAD52 (human) annealing inhibition | AID 651710 | P43351 | recombinant RAD52 DNA annealing, FRET fluorescence | inhibition, % at 18.7 µM | 360,000 compounds, 0.46% hits;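 active = every replicate showing at least 50% inhibition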
E-selectin induc: induces E-selectin expression in human endothelial cells; HUVEC E-selectin immunofluorescence imaging; normalized: neutral wells 0, TNF-alpha wells 100; activation, % at 7.58 µM; 260,000 compounds, 0.37% hits;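 active = mean E-selectin-positive cell signal at least 10% of the positive control, reached in at least 60% of replicates, without over 20% cell loss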
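System: HUVEC, human umbilical vein endothelial cells; quantity: 3,000 cells/well; buffer or medium: EGM-2 medium, gelatin-coated wells; dosing: single-point compound dose; detection: immunofluorescence imaging; evaluation: % PE-positive cells; benchmarks: TNF-alpha, DMSO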
An asterisk follows results filed as active; nt = no result given; ! = not confirmed by another sample. An excerpt weighted towards active compounds, which were near 2% of everything screened.

SMILES	Ecoli rRNA inh	XiGFP reactiv	PglD inh	RAD54 inh	RAD52 inh	E-selectin induc
C[C@H](CO)N1C[C@H](C)[C@@H](CN(C)C(=O)Nc2ccc(F)cc2)Oc2ccc(NC(=O)Nc3ccc(F)cc3)cc2CC1=O	-2	0	-15	0	17	0
Cc1cc(NC(=O)CSCC(=O)N(C)Cc2ccc(Cl)c(Cl)c2)no1	-7	0	-6	13	19	-1
Cc1cccc2nc(-c3cccnc3)c(NCCC(C)C)n12	13	0	nt	nt	-13	0
O=[N+]([O-])c1cc(C(F)(F)F)cc([N+](=O)[O-])c1NCCNC(=S)Nc1cccc(F)c1	-25*	0	nt	nt	-8	5
CCCNC(=O)N1CC2(CCN(CC3CC3)CC2)c2c([nH]c3cc(OC)ccc23)[C@@H]1CO	5	0	nt	nt	-4	0
Cc1ccc(S(=O)(=O)Nc2ccc3c(c2)C(=O)N([C@@H](C)CO)C[C@H](C)[C@@H](CN(C)CC2CCCCC2)OCCCC[C@H](C)O3)cc1	-24	0	1	5	55*	0
Cc1ccc(O)c(N=Nc2ccc(S(=O)(=O)N3CCCC3)cc2)c1	-55	61*	4	2	-11	0
COc1ccccc1-c1ccc2n(c1=O)C[C@H]1[C@H](CO)[C@@H](C(=O)NCc3ccccn3)[C@@H]2N1C	1	0	nt	nt	6	0
CN(C)CC#Cc1ccc([C@H]2[C@H](CO)N3CCCCN(C(=O)CN(C)C)C[C@@H]23)cc1	4	0	-5	-17	74*	0
Cc1ccc(S(=O)(=O)N2[C@@H](c3cccc(Cl)c3)C(C(=O)O)=CC[C@H]2c2cccc(C)c2)cc1	-23*	0	3	5	-23	0
O=C(/C=C/Nc1ccccc1C(=O)O)c1cccs1	nt	0	nt	nt	nt	nt
CC=Cc1ccc2n(c1=O)C[C@H]1[C@H](CO)[C@@H](C(=O)NCc3ccc(F)cc3)[C@@H]2N1CC (mixture of isomers)	-1	0	4	-28	6	0
O=C(COc1nsnc1N1CCOCC1)N/N=C/c1ccccc1O	-22*	0	nt	nt	-13	nt
Cc1ccsc1/C=N/NC(=O)c1nnn(-c2nonc2N)c1C(C)C	-18*	0	3	-11	-15	nt
Cc1cccc(NC(=O)/C(C#N)=C/c2ccccc2O)n1	0	0	0	9	-9	nt
COC(=O)c1cc2c(c3c4cc(F)ccc4n(C(=O)c4ccccc4)c13)C(=O)N(Cc1ccco1)C2	4	1	nt	nt	-12	1
O=C(c1ccco1)N1CCN(C(=O)C2CC2)CC1	2	0	0	-2	-3	37*
COc1ccc(CN(C)C[C@@H]2OCCCC[C@@H](C)Oc3ccc(NC(=O)Nc4ccc5c(c4)OCO5)cc3C(=O)N([C@H](C)CO)C[C@H]2C)cc1	1	0	0	-4	55*	0
O=C(/C=C/Nc1ccc(Oc2ccccc2)cc1)c1ccco1	-25*	0	nt	nt	-20	nt
C=CCOC(=O)[C@H]1[C@@H]2C(=O)O[C@@H](c3ccccc3)[C@@H](c3ccccc3)N2[C@@H](c2ccc(OCCOC(=O)[C@@H]3C[C@@H]4C(=O)N[C@@H](CC(C)C)C(=O)N4[C@@H]3c3cccc(OCCO)c3)cc2)[C@]12C(=O)Nc1ccccc12	nt	nt	nt	nt	-9	nt
C[C@@H](NC(=O)C[C@@H]1C[C@H]2c3cc(NC(=O)CC4CC4)ccc3O[C@H]2[C@H](CO)O1)c1ccccc1	-1	0	nt	nt	nt	-1
Cc1sc2nc(SC3CCOC3=O)n(Cc3ccccc3)c(=O)c2c1C (stereo unspecified)	-24	1	nt	nt	-10	nt
O=C(C[C@@H]1C=C[C@@H](NS(=O)(=O)c2ccc(F)cc2)[C@@H](CO)O1)NCc1ccc(Cl)c(Cl)c1	-11	0	-4	-1	4	0
O=C(CP(=O)(c1ccccc1)c1ccccc1)Nc1nc2ccccc2s1	-36*	0	nt	nt	-7	1
CC(C)c1csc2nc3n(c(=O)c12)CCCCC3	-33*	0	2	-6	-3	-2
CCN(CC)C(=O)c1cn(-c2cccc(OC)c2)c(=O)c2ccccc12	3	0	-3	-17	-7	67*
Cc1noc(C)c1S(=O)(=O)Nc1ccc2c(c1)C(=O)N([C@@H](C)CO)C[C@@H](C)[C@H](CN(C)S(=O)(=O)c1ccc(F)cc1)OCCCC[C@@H](C)O2	-1	0	1	-10	-39	0
